Compound activity (PubChem)
MMP13 inh: blocks human MMP13 activity; P45452; MMP-13 fTHP FRET cleavage, Mca fluorescence; inhibition, % at 4 µM; hit rate 0.07% among 65,000; AID 570;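 active means inhibition above the mean of compound-free control plate wells plus 3 SD, cut at about 14% in these data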
Htt clearance: compounds clearing mutant huntingtin protein; inhibition, % at 1.5 µM; hit rate 0.42% among 47,000; HeLa Exon1htt(103Q)mCFP, aggregate imaging; zero = plate's median compound well;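 active means inhibition of aggregate fluorescence above about 70%, also judged a hit by eye on the cell image, limit read from the data, passing the limit was not always enough; inconclusive means no rule stated for this call; inactive means not judged a hit on image review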;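 further: cells exposed to compound for three days before fixation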
JNK3 inh: blocks human JNK3 kinase activity; AID 746; hit rate 0.61% among 60,000; inhibition, % at 8 µM; purified JNK3 kinase activity, HTS; P53779; in the data active means inhibition above about 17%
Target sequence (P53779 whole entry, looked up): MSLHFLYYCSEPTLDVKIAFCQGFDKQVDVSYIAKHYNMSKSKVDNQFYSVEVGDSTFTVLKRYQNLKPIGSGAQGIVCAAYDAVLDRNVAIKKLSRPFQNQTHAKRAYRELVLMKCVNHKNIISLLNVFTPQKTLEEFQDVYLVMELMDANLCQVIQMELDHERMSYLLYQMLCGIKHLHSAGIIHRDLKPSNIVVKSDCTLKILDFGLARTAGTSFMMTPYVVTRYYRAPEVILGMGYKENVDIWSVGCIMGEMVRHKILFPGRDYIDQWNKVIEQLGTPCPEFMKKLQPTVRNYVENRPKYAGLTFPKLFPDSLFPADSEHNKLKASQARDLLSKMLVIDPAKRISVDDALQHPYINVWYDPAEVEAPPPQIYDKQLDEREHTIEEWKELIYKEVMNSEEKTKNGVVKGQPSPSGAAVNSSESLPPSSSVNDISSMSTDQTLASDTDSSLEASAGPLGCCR
AP complement: alternative pathway complement inhibition, orthogonal assay; Human serum alternative complement pathway, LPS-coated ELISA, C3 deposition; tested in compound mixtures; inhibition, % at 5 µM; hit rate 0.08% among 62,000;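 active means inhibition above 30% in each of the two pooled mixtures holding the compound, so the lower value exceeds 30%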
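Test system – human serum alternative complement pathway, C3 deposition on LPS-coated wells · Buffer or medium – diluted human serum in Mg2+-EGTA GVB++ · Compound dosing – 5 µM each compound, pools of ten, 50 µM per pool · Schedule – 1 h serum-compound exposure at 37 °C · Measured by – Anti-C3 ELISA, OD 450 nm · Read-out basis – percent inhibition of C3 deposition onto LPS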
Hits are given with their value; i = inactive; ? = inconclusive; nt = no result given. Rows were chosen to be rich in hits. Some 0.68% of all compounds tested hit in one or more screens of this group.

SMILES	MMP13 inh	Htt clearance	JNK3 inh	AP complement
O=c1c2[nH]c3ccccc3c2ncn1Cc1ccncc1	i	?	i	i
CCCn1c(=O)c2ccccc2n2c(SCC(=O)c3ccccc3)nnc12	i	i	i	i
COc1ccc(S(=O)(=O)N(C)CC(=O)Nc2cccc(C(C)=O)c2)cc1	i	i	i	i
CN(C)CCN1C(=O)c2oc3ccccc3c(=O)c2C1c1cccc(Br)c1 (centres undefined)	i	i	i	i
CCOc1ccc2ccccc2c1CNCCN1CCOCC1	i	70	i	i
O=C(O)CCn1c(=O)[nH]c2ccccc2c1=O	i	nt	i	i
CCc1ccc2c(COC(=O)c3n[nH]c4ccccc34)cc(=O)oc2c1	i	nt	21	i
O=C1C(C=NCc2cccnc2)=C(O)c2ccccc21	i	nt	28.4	i
COc1cccc(C(=O)NCc2n[nH]c(=S)n2-c2cccc(C)c2)c1	i	i	i	i
Cc1cccc(OCC(=O)Nc2ccccc2N2CCCCC2)c1	i	nt	i	i
O=C1CCCc2c1[nH]c1ccccc21	i	nt	i	i
COc1ccc(NC(=O)N2CCC(O)(c3cccnc3)CC2)c(OC)c1	i	i	i	i
CCNc1nc(NC(C)C)nc(OCCNS(=O)(=O)c2cc(C)ccc2C)n1	i	i	i	31.9
CCOC(=O)c1[nH]cnc1C(=O)Nc1ccccn1	i	i	i	i
NC(=O)C1CCN(Cc2nc3ccccc3c(=O)[nH]2)CC1	nt	i	nt	nt
Cc1cnc(NC(=O)COc2ccccc2)s1	i	i	i	i
O=C(Cn1nnc(-c2ccccc2F)n1)Nc1ccc2c(c1)OCO2	16	i	i	i
COc1cccc(Nc2ncnc3ccccc23)c1	nt	i	nt	nt
COc1ccc(OC)c(S(=O)(=O)Nc2ccc(O)c3ccccc23)c1	i	i	i	i
Cn1nnnc1SCc1ccc(C(=O)Nc2nccs2)cc1	i	i	19.9	i
COc1cc(S(=O)(=O)N2CCN(c3ccccc3F)CC2)ccc1Cl	i	nt	i	i
COc1ccc(CSc2nc(C)cc(=O)[nH]2)cc1	25	i	i	i
O=C(Nn1cnnc1)c1cc(-c2ccccn2)nc2ccccc12	i	nt	i	i
O=C(OCc1nnc(-c2ccccc2)o1)c1ccc(S(=O)(=O)NCc2ccco2)cc1	i	71.3	i	i
c1csc(-c2cnc3ccccc3n2)c1	i	nt	25.3	i
SMILES	MMP13 inh	Htt clearance	JNK3 inh	AP complement
O=C(CSc1ncnc2c1oc1ccccc12)Nc1ccc2c(c1)OCCO2	i	72.7	i	nt
Cn1c(CSCc2ccc(F)cc2)nnc1SCC(=O)Nc1nccs1	i	nt	i	i
COC(=O)c1ccccc1NC(=O)COC(=O)c1ccc(C)c(NC(=O)c2ccco2)c1	i	i	i	i
COc1ccc(Nc2ccnc3ccccc23)cc1	i	91	i	i
Cc1nc(N2CCC(C)CC2)c2c(C)c(C(=O)O)sc2n1	i	80.1	i	i
COC1(OC)N=C(N)C2(C#N)C(c3ccc4c(c3)OCO4)C12C#N (centres undefined)	i	i	19.9	i
COc1ccc(OC)c(-c2cc(C(=O)Nc3cc(C)on3)no2)c1	i	i	i	i
CC1CC(=O)Nc2ccccc2S1(=O)=O (centres undefined)	i	nt	i	i
COC(=O)c1ccc(Cn2c(O)c(N=O)c3ccccc32)o1	i	i	20.4	nt
Clc1ccc2[nH]c3c(c2c1)CCc1cn[nH]c1-3	i	i	85.0	i
CCCCOC(=O)n1c(=O)oc2cc(S(=O)(=O)N3CCCCC3)ccc21	i	72.3	i	i
CCn1c(SCC(=O)n2c(C)c(C)c3ccccc32)nnc1-c1ccco1	i	nt	i	i
COc1ccc(OCc2nn3c(-c4cccc(OC)c4)nnc3s2)cc1	15.7	nt	i	i
COc1cc(C2c3c(oc4c(C)cc(C)cc4c3=O)C(=O)N2Cc2cccnc2)ccc1O (centres undefined)	31.9	nt	i	i
Cc1nn(C(C)C(=O)O)c(=O)c2c1sc1ccccc12 (centres undefined)	i	nt	21	i
O=C(CCCn1c(=S)[nH]c2ccccc2c1=O)N1CCCCC1	i	72.6	i	i
CCN(CC)C(=O)C(C)N(C#N)c1nc(NC(C)C)nc(NC(C)C)n1 (centres undefined)	i	i	nt	i
S=C1NCCOCCOCCOCCOCCNC(=S)NCCOCCOCCOCCOCCN1	nt	77.7	nt	nt
O=C(COc1ccc(Cl)cc1Cl)NC(=O)N1CCCCC1	14.3	nt	i	i
CCS(=O)(=O)N1CCCC(C(=O)NCc2ccc3c(c2)OCO3)C1 (centres undefined)	i	i	i	i
CC(=O)NC1CCN(C(=O)N2CCCC2)CC1	i	nt	i	37
CC(=O)Oc1ccccc1C1OCCN1C(C)=O (centres undefined)	i	nt	i	nt
CCCCN(C(=O)Cn1nnc2ccccc21)C(C(=O)NCCOC)c1cccs1 (centres undefined)	nt	74	nt	nt
CCCC(=O)Nc1ccc(C(=O)Nc2nnc(COC)s2)cc1	i	nt	i	i
COc1ccc(C(=O)NCc2nc3ccccc3[nH]2)cc1OC	i	i	31.4	i
SMILES	MMP13 inh	Htt clearance	JNK3 inh	AP complement
O=C(O)CC(c1ccccc1)c1ccccc1	i	86	i	i
CCCCn1nc(-c2ccccc2)c2nc3ccccc3nc21	nt	74	nt	nt
O=c1c2[nH]c3cccc(Cl)c3c2ncn1Cc1ccncc1	i	i	22	i
S=c1[nH]nc(-c2ccc(Br)cc2)n1Cc1ccco1	i	72.3	i	i
c1ccc(-n2nc3c(ccc4cnnc43)[nH]2)cc1	i	i	30.0	i
COc1cc2c(cc1OC)C(c1cc3cc4c(cc3[nH]c1=O)OCO4)N(C(=O)C(C)C)CC2 (centres undefined)	nt	84.4	nt	nt
COc1cc(C2NC(=O)NC(C)=C2C(=O)OC2CCCC(C)C2)ccc1O (centres undefined)	i	nt	36.5	i
N#CCCC12CCCCC1=Nc1ccccc12 (centres undefined)	i	nt	19.0	i
CC(=O)c1c(C)[nH]c(C(=O)OCn2nnc3ccccc3c2=O)c1C	i	i	18.4	i
O=c1cc2n(c(=O)[nH]1)CCC1=C2CCCC1	i	nt	i	i
Cc1ccc(O)c(/C=N/NC(=O)C2=NNC(c3ccccc3)(c3ccccc3)C2)c1	nt	71.1	nt	nt
Cc1[nH]nc2c1C1(C(=O)N(Cc3ccc(Cl)cc3)c3ccccc31)C(C#N)=C(N)O2 (centres undefined)	i	i	i	i
CCOC(=O)N1CCN(S(=O)(=O)c2ccc3c(c2)SCC(=O)N3)CC1	i	i	i	i
COc1ccc(C2C(C#N)=C(N)SC(N)=C2C#N)cc1OC	i	i	22.2	i
COc1ccc(C(C)=O)cc1COC(=O)c1cc(C)oc1C	i	i	17.8	i
Cc1cc2ccccc2cc(C)c1=O	i	i	i	nt
O=C(CN1CCN(S(=O)(=O)c2ccc(Cl)cc2)CC1)Nc1ccc2c(c1)OCO2	i	nt	i	i
CCN1CCN(CCCNC(=O)c2ccc3c(c2)NC(=O)c2ccccc2S3)CC1	i	nt	i	i
COc1ccc(C(=O)CSc2nc(C)cc(=O)[nH]2)cc1	i	nt	i	i
CC1CN(Cc2ccc(C#N)cc2Cl)CC(C)O1 (centres undefined)	i	nt	i	i
CC(=O)Nc1ccc(-c2nnn(CC(=O)c3ccccc3)n2)cc1Cl	i	nt	i	i
COC(=O)c1cc2c(=O)n3ccccc3nc2n(C)c1=N	i	nt	i	31.7
COc1ccc(C(=O)c2sc(NC(C)C)nc2N)cc1OC	i	i	i	nt
O=C(NC1CCCC1)c1cccnc1N1CCCCCC1	i	i	34	i
COC(=O)c1ccccc1NC(=O)COC(=O)c1ccco1	i	nt	20.9	i
